Structures are written as SMILES. “Also recorded” adds a separate entry of the source. Like-named read-outs stand apart in the source and are kept apart here. Marks after values point to notes of the source that are not given here.

One data set deals with advanced solid tumors. Particulars: mixed populations of patients with advanced solid tumors; cited from earlier work.
The conditions of data set [1]: at lesser frequency than BI 853520; cited from earlier work.
For data set [2] the following is noted: rats; cited from earlier work.
The conditions of data set [3]: liquid dispersion vs. tablet; with/without a high-calorie meal; cited from earlier work.
A short description of data set [4]: Phase I dose-finding study: safety, DLT and MTD. The class given is in vivo, human. The essentials:
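Open-label 3 + 3 dose escalation in cohorts of three to six patients. Oral dosing was once daily, continuous, in 28-day cycles, starting at 50 mg, with 100 and 200 mg planned. DLT was assessed during cycle 1. MTD was the highest level with DLT in none or one of six patients, followed by an expansion cohort at that dose. AEs were graded by CTCAE v4.03 in all patients receiving ≥1 dose.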

For data set [5] the following is noted: dogs; cited from earlier work.
Data set [6] can be described thus: Plasma and urine pharmacokinetics in cycle 1. It counts as in vivo, human.
For data set [7] the following is noted: cited from earlier work.
In data set [8] the test system is advanced or metastatic non-hematologic malignancies. The note with it: FIH study; cited from earlier work.
Another data set relates to MiaPaCa2 xenograft. The note with it: QD; cited from earlier work.
Data set [9] deals with advanced or metastatic solid tumors. In words: Investigator-assessed anti-tumor activity, RECIST version 1.1. It counts as in vivo, human. The essentials: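 Open-label phase I study in Japanese and Taiwanese patients (ECOG 0–1) given oral drug once daily, continuously, in 28-day cycles at 50, 100 or 200 mg. CT/MRI at screening, at end of cycle 2, then every two cycles until treatment ended. Objective response was CR or PR; disease control was CR, PR or SD. Evaluable patients had baseline plus ≥1 post-baseline assessment. Analysis was descriptive on patients receiving ≥1 dose.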

[10] abbreviates: 200 mg QD, N = 10, geometric mean.

With `CNC(=O)c1ccc(Nc2ncc(C(F)(F)F)c(NCc3nccnc3N(C)S(C)(=O)=O)n2)cc1` [VS-6063], the “anti-tumor activity in phase I” value in the data set on advanced solid tumors is reported as “evidence of disease stabilization”.
In the case of `CN(c1ncccc1CNc1nc(Nc2ccc3c(c2)CC(=O)N3)ncc1C(F)(F)F)S(C)(=O)=O` [PF-00562271], the “anti-tumor activity in phase I” value in the data set on advanced solid tumors was “evidence of disease stabilization”. Also, the proteinuria entry in [1] was “Proteinuria has been reported”.
As for `CONC(=O)c1ccccc1Nc1cc(Nc2cc(C)nn2C(C)C)ncc1Cl` [GSK2256098], the “anti-tumor activity in phase I” value with advanced solid tumors is “evidence of disease stabilization”. For the same compound, the proteinuria entry in data set [1] is “Proteinuria has been reported”.
Turning to `COc1cc(C(=O)NC2CCN(C)CC2)c(F)cc1Nc1ncc(C(F)(F)F)c(Oc2cccc3c2C(=O)N(C)C3)n1` [BI 853520], in data set [2], the “principal toxicological target organs” value is “gastrointestinal tract and liver”. Besides, the “impact of formulation and food on pharmacokinetics” value in data set [3] was “neither formulation (liquid dispersion vs. tablet) nor administration with/without a high-calorie meal have notable impact”. Further, in data set [4] (200 mg QD), the “evaluable patients treated at the MTD who experienced DLT” value is “two of 15”. In addition, in [4] (21 treated patients), the “drug-related serious AEs” value is given as “None of the SAEs was considered drug-related”, the “patients who discontinued treatment due to AEs” value is recorded as 19%, the “patients with drug-related adverse events” value worked out at 90% and the “patients with drug-related diarrhea” value is reported as 38%. Moreover, in data set [4] (21 treated patients), the “patients with drug-related nausea” value was 29%, the “patients with drug-related proteinuria” value is 48%, the “patients with drug-related vomiting” value was determined as 19% and the “patients with serious AEs (SAEs)” value worked out at 24%. In data set [4] (50, 100, or 200 mg cohorts), the “dose-limiting toxicities during cycle 1” value is recorded as “no dose-limiting toxicities were observed; also recorded: no DLTs were observed”. Further, in [4] (N = 21, all dose cohorts), the “Any drug-related AE” value is 19 (90) N (%), the “Drug-related AE: AST increased” value was 1 (5) N (%), the “Drug-related AE: Abdominal pain upper” value is listed as 1 (5) N (%) and the “Drug-related AE: Anemia” value is 1 (5) N (%). Moreover, in data set [4] (N = 21, all dose cohorts), the “Drug-related AE: Back pain” value was 1 (5) N (%), the “Drug-related AE: Blood bilirubin increased” value is 1 (5) N (%), the “Drug-related AE: Blood creatinine increased” value is 1 (5) N (%) and the “Drug-related AE: Decreased appetite” value is on record as 2 (10) N (%). Moreover, in data set [4] (N = 21, all dose cohorts), the “Drug-related AE: Dehydration” value is 1 (5) N (%), the “Drug-related AE: Diarrhea” value is 8 (38) N (%), the “Drug-related AE: Dupuytren’s contracture” value was 2 (10) N (%) and the “Drug-related AE: Erectile dysfunction” value is listed as 1 (5) N (%). In addition, in [4] (N = 21, all dose cohorts), the “Drug-related AE: Fatigue” value is given as 1 (5) N (%), the “Drug-related AE: Inguinal hernia” value is given as 1 (5) N (%), the “Drug-related AE: Nausea” value is 6 (29) N (%) and the “Drug-related AE: Proteinuria” value is 10 (48) N (%). Also, in [4] (N = 21, all dose cohorts), the “Drug-related AE: Rash, maculo-papular” value is given as 2 (10) N (%) and the “Drug-related AE: Vomiting” value is listed as 4 (19) N (%). The “maximum tolerated dose (MTD)” value in [4] (QD continuous daily dosing, 28-day cycles, Japanese and Taiwanese patients) came to 200 mg. In [4] (all treated patients, all cycles), the “DLTs reported overall during the study” value is “three of 21”. Moreover, in [5], the “principal toxicological target organs” value was “gastrointestinal tract and liver”. In addition, in data set [6] (200 mg QD cohort), the “cumulative fraction excreted in urine” value is “less than 9%”. For the same compound, in [6] (setting [10]), the “RA,AUC (accumulation ratio, AUC at steady state / single dose)” value worked out at 2.15 and the “RA,Cmax (accumulation ratio, Cmax at steady state / single dose)” value was 1.62. Moreover, the trough plasma concentrations result in [6] (cycle 1, repeated QD dosing) is listed as “stable from day 8 to day 28”. In data set [6] (human, plasma, oral, 200 mg, AUC0−∞, single dose, 200 mg QD cohort, N = 15, geometric mean), the AUC(0-inf) – broadly, total exposure, with the tail of the curve extrapolated – was determined as 26.3 µM·h. Moreover, the AUC (usually concentration integrated over time) in data set [6] (human, plasma, oral, 200 mg, AUCτ,1, single dose, 200 mg QD cohort, N = 15, geometric mean) turned out to be 15.3 µM·h. In [6] (human, plasma, oral, 200 mg, Cmax, single dose, 200 mg QD cohort, N = 15, geometric mean), the highest level (Cmax) was 1570 nM. Besides, the Vd/F (usually the volume of distribution divided by bioavailability) in data set [6] (human, plasma, oral, 200 mg, Vz/F, single dose, 200 mg QD cohort, N = 15, geometric mean) was found to be 391 L. The time of peak concentration (Tmax) (as a rule, the time from dosing to the highest level) in [6] (human, plasma, oral, 200 mg, tmax, single dose, 200 mg QD cohort, N = 15, median) was 2 h. For the same compound, in data set [6] (human, plasma, oral, 200 mg, t½, single dose, 200 mg QD cohort, N = 15, geometric mean), the half-life – broadly, the time needed for the level to fall by half in the phase considered – was 20.9 h. For the same compound, the “tmax,ss” value in [6] (multiple dose, steady state day 28, 200 mg QD, N = 10, median) was 2.94 h. Besides, the “CL/F,ss” value in data set [6] (multiple dose, steady state, 200 mg QD, N = 10, geometric mean) worked out at 155 mL/min. For the same compound, the “fe0−24,ss” value in [6] (multiple dose, steady state, 200 mg QD, urine, N = 10, geometric mean) came out at 8.86%. The CL/F (in general, the apparent clearance, not corrected for the fraction that reaches the circulation) in data set [6] (single dose, 200 mg QD cohort, N = 15, geometric mean) is 216 mL/min. Moreover, the “fe0–24” value in data set [6] (single dose, 200 mg QD cohort, urine, data for 13 patients, geometric mean) was 5.60^b %. Also, the “DLTs or DRAEs of grade ≥ 2” value in data set [7] (50 mg QD or 100 mg QD) is listed as “neither 50 mg QD or 100 mg QD had resulted in dose-limiting toxicities”. In addition, the “maximum tolerated dose (MTD)” value in data set [7] (QD continuous dosing, predominantly (92%) Caucasian population) is given as 200 mg. Further, in [7] (dose expansion phase of the FIH study), the “patients with grade 3 proteinuria” value was 21%. Besides, in [8], the disease control rate is on record as 27%, the “median duration of disease control” value was 3.3 months and the radiographic objective responses result was “no radiographic objective responses were reported”. The active dose in the data set with MiaPaCa2 xenograft is recorded as 12.5 mg/kg. In data set [9] (21 treated patients), the “confirmed objective response rate” value came to 5%, the disease control rate was 29% and the “patients with progressive disease” value amounted to 57%. Besides, in data set [9] (N = 21), the “Best confirmed response: Complete response” value is 0 N (%), the “Best confirmed response: Progressive disease” value is 12 (57) N (%) and the “Best confirmed response: Stable disease” value was 5 (24)^d N (%). In addition, in [9] (N = 21, complete response or partial response), the “Best confirmed response: Objective response” value is reported as 1 (5) N (%). Moreover, the “Best confirmed response: Disease control” value in [9] (N = 21, complete response, partial response, or stable disease) is recorded as 6 (29) N (%). Also, the “Best confirmed response: Partial response” value in data set [9] (N = 21, patient with gastric cancer (100 mg cohort)) is reported as 1 (5)^c N (%). The “median duration of disease control” value in data set [9] (six patients with confirmed disease control) is 3.7 months.
